Assay [1] has as its target T1, Adrenergic receptor alpha-2 (Rattus norvegicus, UniProt P22086+P19328+P22909).
T1 sequence (P22086 whole entry): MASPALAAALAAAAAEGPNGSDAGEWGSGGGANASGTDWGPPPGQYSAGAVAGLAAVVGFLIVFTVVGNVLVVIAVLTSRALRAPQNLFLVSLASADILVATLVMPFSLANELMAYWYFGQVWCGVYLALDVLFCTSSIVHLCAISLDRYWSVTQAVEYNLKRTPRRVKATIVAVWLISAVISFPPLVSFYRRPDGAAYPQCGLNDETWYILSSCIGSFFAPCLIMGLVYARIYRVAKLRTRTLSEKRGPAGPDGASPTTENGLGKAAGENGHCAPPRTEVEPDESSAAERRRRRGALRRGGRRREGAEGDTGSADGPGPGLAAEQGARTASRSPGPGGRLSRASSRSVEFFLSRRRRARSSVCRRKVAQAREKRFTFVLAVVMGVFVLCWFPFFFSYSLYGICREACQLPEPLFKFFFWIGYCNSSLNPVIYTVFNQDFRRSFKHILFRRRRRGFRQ
T1 sequence (P19328 whole entry): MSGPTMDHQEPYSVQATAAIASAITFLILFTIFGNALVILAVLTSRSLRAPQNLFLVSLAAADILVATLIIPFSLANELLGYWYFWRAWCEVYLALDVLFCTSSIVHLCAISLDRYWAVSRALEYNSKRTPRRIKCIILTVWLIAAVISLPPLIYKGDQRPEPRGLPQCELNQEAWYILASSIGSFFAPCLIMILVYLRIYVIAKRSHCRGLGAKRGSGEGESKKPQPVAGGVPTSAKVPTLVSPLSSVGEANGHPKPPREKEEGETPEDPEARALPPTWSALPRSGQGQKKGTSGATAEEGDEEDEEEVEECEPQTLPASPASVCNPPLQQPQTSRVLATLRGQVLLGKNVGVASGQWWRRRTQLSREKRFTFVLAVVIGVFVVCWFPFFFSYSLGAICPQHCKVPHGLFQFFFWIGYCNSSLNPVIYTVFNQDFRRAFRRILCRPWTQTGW
T1 sequence (P22909 whole entry): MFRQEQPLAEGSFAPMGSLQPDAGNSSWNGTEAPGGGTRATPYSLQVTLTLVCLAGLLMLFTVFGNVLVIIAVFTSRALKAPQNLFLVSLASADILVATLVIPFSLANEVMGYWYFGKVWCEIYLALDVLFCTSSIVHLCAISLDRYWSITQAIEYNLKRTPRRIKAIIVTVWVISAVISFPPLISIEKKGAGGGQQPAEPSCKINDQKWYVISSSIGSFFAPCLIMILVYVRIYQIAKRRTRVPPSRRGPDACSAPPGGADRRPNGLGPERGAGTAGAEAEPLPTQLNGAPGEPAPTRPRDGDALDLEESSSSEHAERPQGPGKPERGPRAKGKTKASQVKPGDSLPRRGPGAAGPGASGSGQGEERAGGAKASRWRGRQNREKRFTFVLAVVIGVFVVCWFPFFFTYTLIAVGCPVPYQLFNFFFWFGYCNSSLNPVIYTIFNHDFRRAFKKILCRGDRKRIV
Kind of assay: Alpha-2 adrenergic receptor pA2 value against clonidine in vitro experiment in rat vas deferens. Type of assay: tissue-based. In short, it runs like this: (§1)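 pA2 was obtained by Arunlakshana–Schild analysis at postsynaptic α1 (anococcygeus) or presynaptic α2 (vas deferens) sites. Values are mean ± SEM of at least six experiments.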

For assay [2], the target named is T2, Adrenergic receptor alpha-2 (Rattus norvegicus) (UniProt P22086+P19328+P22909). Kind of assay: In vitro presynaptic antagonist potency at alpha-2 adrenergic receptor in rat or mouse vas deferens relative to compound 5 (RX781094). Format: functional, tissue-based. In short, it runs like this: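 Prostatic halves of rat vas deferens (male Sprague–Dawley rats, 200–250 g; Krebs, 30 °C, 95% O2/5% CO2; 3-ms, 40 V, 0.1 Hz field pulses) or mouse vas deferens (Mg-free Krebs, 30 °C; 3-ms pulses, 0.1 Hz, 100–140 V) were used, with isometric twitch recording. […] The concentration giving 50% reversal was compared with the RX781094 standard in the same tissue.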

Assay [3] addresses T3, Adrenergic receptor alpha-1 (Rattus norvegicus) (UniProt P15823+P23944+P43140). The assay is described as follows: In vitro postsynaptic agonist potency at alpha-1 adrenergic receptor in rat anococcygeus muscle relative to phenylephrine. Type of assay: functional, tissue-based.
In assay [4] the target is T2, Adrenergic receptor alpha-2 (Rattus norvegicus). The assay is described as follows: In vitro presynaptic agonist potency at alpha-2 adrenergic receptor in rat or mouse vas deferens relative to clonidine; IA means inactive. Type of assay: functional, tissue-based. In short, it runs like this: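 Field-stimulated rat or mouse vas deferens (Krebs, 30 °C, 95% O2/5% CO2, 3-ms pulses at 0.1 Hz) with isometric twitch recording. […] Standard dose-response curves were run before and after the analogue's curve.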

Assay [5] deals with T3, Adrenergic receptor alpha-1 (Rattus norvegicus). Kind of assay: Ratio of presynaptic antagonist potency to postsynaptic antagonist potency. Type of assay: functional.
Assay [6] has as its target T4, Adrenergic receptor alpha-1 (Rattus norvegicus, UniProt P15823+P23944+P43140).
T4 sequence (P15823 whole entry): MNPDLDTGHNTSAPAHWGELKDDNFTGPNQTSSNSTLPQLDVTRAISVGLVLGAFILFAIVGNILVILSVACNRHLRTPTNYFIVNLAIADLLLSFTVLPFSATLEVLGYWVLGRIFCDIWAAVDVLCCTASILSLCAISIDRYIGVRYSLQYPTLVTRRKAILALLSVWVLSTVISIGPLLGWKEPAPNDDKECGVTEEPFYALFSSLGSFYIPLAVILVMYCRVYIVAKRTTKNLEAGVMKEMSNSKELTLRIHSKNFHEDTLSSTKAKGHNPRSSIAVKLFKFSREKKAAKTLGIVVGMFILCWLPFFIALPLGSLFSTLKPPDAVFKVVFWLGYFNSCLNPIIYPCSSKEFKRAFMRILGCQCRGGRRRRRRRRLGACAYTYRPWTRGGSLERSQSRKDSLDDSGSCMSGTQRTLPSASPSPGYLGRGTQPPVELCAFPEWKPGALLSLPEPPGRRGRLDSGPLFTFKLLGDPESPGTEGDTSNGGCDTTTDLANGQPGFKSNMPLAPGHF
T4 sequence (P23944 whole entry): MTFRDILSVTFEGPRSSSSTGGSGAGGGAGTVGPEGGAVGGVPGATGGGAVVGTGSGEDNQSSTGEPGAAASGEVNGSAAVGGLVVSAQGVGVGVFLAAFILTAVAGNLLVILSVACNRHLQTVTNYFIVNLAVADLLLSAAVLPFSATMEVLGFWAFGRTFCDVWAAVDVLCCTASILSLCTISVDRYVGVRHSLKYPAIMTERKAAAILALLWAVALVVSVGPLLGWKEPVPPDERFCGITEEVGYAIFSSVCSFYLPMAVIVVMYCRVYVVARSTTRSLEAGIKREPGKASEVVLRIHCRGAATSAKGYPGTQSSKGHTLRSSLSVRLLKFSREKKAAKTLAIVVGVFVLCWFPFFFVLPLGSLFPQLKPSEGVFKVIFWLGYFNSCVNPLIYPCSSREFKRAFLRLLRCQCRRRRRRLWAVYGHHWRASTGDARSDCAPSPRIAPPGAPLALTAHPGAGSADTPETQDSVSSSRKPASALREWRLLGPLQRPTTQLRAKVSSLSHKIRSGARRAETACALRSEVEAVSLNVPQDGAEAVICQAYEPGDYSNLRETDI
T4 sequence (P43140 whole entry): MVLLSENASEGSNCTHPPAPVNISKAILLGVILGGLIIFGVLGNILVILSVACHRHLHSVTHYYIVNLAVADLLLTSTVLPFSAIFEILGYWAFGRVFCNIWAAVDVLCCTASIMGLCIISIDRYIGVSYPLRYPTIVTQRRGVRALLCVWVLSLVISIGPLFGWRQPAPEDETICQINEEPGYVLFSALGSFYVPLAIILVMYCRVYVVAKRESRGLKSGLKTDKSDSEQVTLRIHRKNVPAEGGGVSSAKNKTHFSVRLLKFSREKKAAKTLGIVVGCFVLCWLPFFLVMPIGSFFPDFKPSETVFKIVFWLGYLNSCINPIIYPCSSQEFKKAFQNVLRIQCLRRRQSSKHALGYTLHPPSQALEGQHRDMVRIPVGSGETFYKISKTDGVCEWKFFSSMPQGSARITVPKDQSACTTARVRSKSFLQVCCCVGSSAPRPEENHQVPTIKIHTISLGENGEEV
Kind of assay: Alpha-1-adrenoceptor pA2 value against norepinephrine in vitro experiment in rat anococcygeus. The method in brief:
as §1

The target in assay [7] is T3, Adrenergic receptor alpha-1 (Rattus norvegicus). Kind of assay: In vitro postsynaptic antagonist potency at alpha-1-adrenoceptor in rat anococcygeus relative to compound 5 (RX781094). Format: functional.
Assay [8] is described as follows: Ratio of pA2 value against alpha2 to alpha-1 adrenoceptor. The method in brief:
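α2/α1 selectivity was taken as the antilog of the difference between the pA2 values at α2- and α1-adrenoreceptors.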

In assay [9] the target is T4, Adrenergic receptor alpha-1. The assay is described as follows: alpha-1 adrenergic receptor pA2 value against norepinephrine in vitro experiment in rat anococcygeus.
The target of assay [10] is T3, Adrenergic receptor alpha-1 (Rattus norvegicus). Kind of assay: In vitro postsynaptic antagonist potency at alpha-1 adrenergic receptor in rat anococcygeus relative to compound 5 (RX781094). Type of assay: functional.
Assay [11] shares this target. The assay is described as follows: In vitro postsynaptic agonist potency at alpha-1 adrenergic receptor in rat anococcygeus muscle relative to phenylephrine; IA means inactive. Format: functional, tissue-based. The method in brief:
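Rat anococcygeus muscle (male Sprague–Dawley rats, 200–250 g) suspended at 0.5 g initial tension in a 50-mL organ bath. […] Standard dose-response curves were run before and after the analogue's curve.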

Assay [12] is described as follows: Selectivity ratio of presynaptic antagonist potency to postsynaptic antagonist potency. Type of assay: functional. The method in brief:
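Selectivity ratio is the antilog of the difference between pA2 values at presynaptic α2- and postsynaptic α1-adrenoreceptors. pA2 values were derived by the Arunlakshana–Schild method, each a mean ± SEM of at least six experiments.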

The target of assay [13] is T4, Adrenergic receptor alpha-1. The assay is described as follows: Alpha-1 adrenergic receptor pA2 value against norepinephrine in vitro experiment in rat anococcygeus. The method in brief: as §1

The source made the active and inactive calls. The calls are words filed in the database; no cut-off is given here.

Consider `Cc1ccc2c(c1)OC(C1=NCCN1)CO2` (centres undefined), for which the pA2 in [1] was 7.1; in assay [6], 5.87. For the same compound, the results for the Antagonist potency in [2] and in assay [7] were 0.08 and 0.8, respectively. Also, in assay [3], the Agonist potency amounted to 0.004. The Agonist potency entry in assay [4] is “inactive”. Further, the values for the Selectivity in assay [5] and in [8] were 0.14 and 17, respectively.
Regarding `CCn1ccnc1CC1COc2ccccc2O1` (centres undefined) [IMILOXAN], the pA2 in assay [9] was determined as 4.85; in assay [1], 6.98. The Antagonist potency worked out at 0.02 in assay [2] and 0.036 in assay [10]. Further, the Agonist potency result in [4] and in assay [11] was “inactive” in each case. The Selectivity in assay [12] was determined as 0.53; in assay [8] it was 135.
With `Cc1ccc2c(c1)OCC(C1=NCCN1)O2` (centres undefined), the pA2 in assay [13] is listed as 6.17; in [1], 7.56. The Antagonist potency worked out at 0.08 in assay [2] and 0.4 in [10]. For the same compound, the Agonist potency result in assay [4] and in [11] was “inactive” throughout. The Selectivity in [5] came to 0.21; in assay [8], 30.

These data come from ChEMBL document CHEMBL1122229, “alpha-adrenoreceptor reagents. 1. Synthesis of some 1,4-benzodioxans as selective presynaptic alpha 2-adrenoreceptor antagonists and potential antidepressants” (J Med Chem, 1983).
